Test results reported in ChEMBL document CHEMBL1122794, “[(Arylcarbonyl)oxy]propanolamines. 1. Novel beta-blockers with ultrashort duration of action” (J Med Chem, 1984).

Legend:
[1] = T1/2 in canine blood; assay type: ADME, […], Canis lupus familiaris; conditions: dog
Outline: (§1)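 1 mL of solution containing 50 µg of compound was added to 1 mL of dog or human whole blood, or to 1 mL of 33% (w/v) canine liver homogenate. They were assayed by HPLC on a phenyl column with 60% acetonitrile/40% 0.05 M sodium phosphate (pH 6.6) and UV detection. Half-life was read graphically from concentration versus time.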

Canis familiaris [2] = organism: Canis familiaris; assay: Time taken for 80% recovery at a dose of 15 microg (3-h infusion period); assay type: functional, organism-based; conditions: Canis lupus familiaris
Canis familiaris [3] = organism: Canis familiaris; assay: Percent inhibition of isoproterenol induced tachycardia at a dose of 15 microg (3-h infusion period); assay type: functional, Canis lupus familiaris
[4] = t1/2 in canine liver; assay type: ADME, Canis lupus familiaris; conditions: dog
Adrenergic receptor beta [5] = molecular target: T1, Adrenergic receptor beta (Homo sapiens, UniProt P08588+P07550+P13945); assay: In Vitro inhibition of the beta adrenergic receptor in guinea pig atria; assay type: tissue-based, Cavia porcellus; conditions: target entry is the homologue from another species
Adrenergic receptor beta [6] = molecular target: T1, Adrenergic receptor beta; assay: In vitro blocking of beta adrenergic receptor in guinea pig trachea; assay type: tissue-based, Cavia porcellus; conditions: target entry is the homologue from another species
[7] = Selectivity determined by expression 10[pA2(atria) - pA2 (trachea)] in guinea pig; assay type: functional, Cavia porcellus
[8] = Time in which 1/2 of the initial amount disappeared in canine blood; assay type: ADME, […], Canis lupus familiaris; conditions: dog; outline: as §1
[9] = Time in which 1/2 of the initial amount disappeared in canine liver; assay type: ADME, […], Canis lupus familiaris; conditions: dog; outline: as §1
[10] = molecular target: Beta-2 adrenergic receptor (Cavia porcellus) (UniProt Q8K4Z4); assay: In Vitro evaluation for […] selectivity in guinea pig
Chain of Beta-2 adrenergic receptor (Cavia porcellus) (Q8K4Z4 whole entry, looked up): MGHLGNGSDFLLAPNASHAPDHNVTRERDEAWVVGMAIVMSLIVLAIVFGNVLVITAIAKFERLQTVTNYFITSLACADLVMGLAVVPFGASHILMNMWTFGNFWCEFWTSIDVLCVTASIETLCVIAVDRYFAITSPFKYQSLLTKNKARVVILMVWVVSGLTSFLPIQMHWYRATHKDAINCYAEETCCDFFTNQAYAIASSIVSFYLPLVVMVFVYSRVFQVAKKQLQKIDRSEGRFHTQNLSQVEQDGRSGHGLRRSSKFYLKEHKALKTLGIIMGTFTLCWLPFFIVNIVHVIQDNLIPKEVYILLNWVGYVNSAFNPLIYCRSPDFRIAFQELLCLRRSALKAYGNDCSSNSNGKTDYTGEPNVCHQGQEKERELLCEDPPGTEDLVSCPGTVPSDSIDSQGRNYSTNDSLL
Outline: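 Selectivity index calculated as 10^[pA2(atria) − pA2(trachea)] from pA2 values measured in isolated guinea pig atria and trachea. A minus sign denotes β2 selectivity.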

Canis familiaris [11] = organism: Canis familiaris; assay: Percent inhibition of isoproterenol induced tachycardia at a dose of 8 microg (3-h infusion period); assay type: functional, Canis lupus familiaris
Canis familiaris [12] = organism: Canis familiaris; assay: Time taken for 80% recovery at a dose of 8 microg (3-h infusion period); assay type: functional, organism-based; conditions: Canis lupus familiaris
Outline: (§2)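 After the infusion ended, the time to 80% recovery of the blockade was recorded as duration of action. The listed dose is the average amount infused per minute over the 3-h period, in µg/(kg min).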

[13] = Time in which 1/2 of the initial amount disappeared in human blood.; assay type: ADME, organism-based; outline: as §1
Canis familiaris [14] = organism: Canis familiaris; assay: Time taken for 80% recovery at a dose of 209 microg (3-h infusion period); assay type: functional, organism-based; conditions: Canis lupus familiaris
Canis familiaris [15] = organism: Canis familiaris; assay: Time taken for 80% recovery at a dose of 123 microg (3-h infusion period); assay type: functional, organism-based; conditions: Canis lupus familiaris
[16] = Stability at pH 7.4 and 37 degree Celsius (after 18 h); assay type: physicochemical; conditions: buffer
Outline: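 Chemical stability was tested in pH 7.4 buffer at 37 °C. The percentage of parent compound remaining after 18 h of incubation was recorded.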

Canis familiaris [17] = organism: Canis familiaris; assay: Percent inhibition of isoproterenol induced tachycardia at a dose of 10 microg (3-h infusion period); assay type: functional, Canis lupus familiaris
Canis familiaris [18] = organism: Canis familiaris; assay: Time taken for 80% recovery at a dose of 10 microg (3-h infusion period); assay type: functional, organism-based; conditions: Canis lupus familiaris
Adrenergic receptor beta [19] = molecular target: T1, Adrenergic receptor beta; assay: In vitro beta adrenergic receptor blocking in guinea pig trachea; assay type: tissue-based, Cavia porcellus; conditions: target entry is the homologue from another species
Canis familiaris [20] = organism: Canis familiaris; assay: Percent inhibition of isoproterenol induced tachycardia at a dose of 1.1 microg (3-h infusion period); assay type: functional, Canis lupus familiaris
Canis familiaris [21] = organism: Canis familiaris; assay: Time taken for 80% recovery at a dose of 1.1 microg (3-h infusion period); assay type: functional, organism-based; conditions: Canis lupus familiaris
Canis familiaris [22] = organism: Canis familiaris; assay: Percent inhibition of isoproterenol induced tachycardia at a dose of 23 microg (3-h infusion period); assay type: functional, Canis lupus familiaris
Canis familiaris [23] = organism: Canis familiaris; assay: Time taken for 80% recovery at a dose of 23 microg (3-h infusion period); assay type: functional, organism-based; conditions: Canis lupus familiaris
Canis familiaris [24] = organism: Canis familiaris; assay: Percent inhibition of isoproterenol induced tachycardia at a dose of 3.3 microg (3-h infusion period); assay type: functional, Canis lupus familiaris
Canis familiaris [25] = organism: Canis familiaris; assay: Time taken for 80% recovery at a dose of 3.3 microg (3-h infusion period); assay type: functional, organism-based; conditions: Canis lupus familiaris
Canis familiaris [26] = organism: Canis familiaris; assay: Time taken for 80% recovery at a dose of 59 microg (3-h infusion period); assay type: functional, organism-based; conditions: Canis lupus familiaris; outline: as §2
Canis familiaris [27] = organism: Canis familiaris; assay: Percent inhibition of isoproterenol induced tachycardia at a dose of 70 microg (3-h infusion period); assay type: functional, Canis lupus familiaris
Canis familiaris [28] = organism: Canis familiaris; assay: Time taken for 80% recovery at a dose of 70 microg (3-h infusion period); assay type: functional, organism-based; conditions: Canis lupus familiaris; outline: as §2

half-life [1] [min]	half-life [4] [min]	pA2 (Adrenergic receptor beta [5])	pA2 (Adrenergic receptor beta [6])	Structure (SMILES)	Selectivity [7]	further results
12	5	6.5	8.1	CNC(=O)NCC(C)(C)NCC(O)COC(=O)c1ccccc1F (stereo not drawn)	-39	–
74	> 180	6.8	–	CC(C)(C)NCC(O)COC(=O)c1cccc([N+](=O)[O-])c1 (stereo not drawn)	–	–
–	–	6.2	6.3	CC(C)(C)NCC(O)COC(=O)c1ccc(C=O)cc1 (stereo not drawn)	–	half-life [8]: 14 min; half-life [9]: 1 min; Selectivity [10]: 1
–	–	7.7	7.2	CC(C)(CNC(=O)C1CCCCC1)NCC(O)COC(=O)c1ccccc1F (stereo not drawn)	3	Inhibition (Canis familiaris [11]): 61%; Recovery time (Canis familiaris [12]): 12 min
> 180	> 180	6.8	7.4	CC(C)(C)NCC(O)COC(=O)c1cccc2ccccc12 (stereo not drawn)	-4	–
–	–	7.8	7.5	COc1ccc(CCNCC(O)COC(=O)c2ccccc2Cl)cc1OC (stereo not drawn)	2	remaining at 18 h [16]: 59%
–	–	6.6	6.5	CC(C)(C)NCC(O)COC(=O)c1ccc([N+](=O)[O-])cc1Cl (stereo not drawn)	1	Inhibition (Canis familiaris [22]): 85%; Recovery time (Canis familiaris [23]): > 60 min
20	3.5	–	–	CC(C)C(=O)NCC(C)(C)NCC(O)COC(=O)c1ccccc1F (stereo not drawn)	–	Inhibition (Canis familiaris [24]): 62%; Recovery time (Canis familiaris [25]): 22 min
7.3	20	6.8	7.7	CC(C)(C)NCC(O)COC(=O)c1ccccc1 (stereo not drawn)	-8	remaining at 18 h [16]: 99%; half-life [13]: 5.3 min; Inhibition (Canis familiaris [27]): 65%; Recovery time (Canis familiaris [28]): > 60 min
12	7	6.6	6.7	C#CC(C)(C)NCC(O)COC(=O)c1ccccc1F (stereo not drawn)	1	–
–	–	5.9	5.9	COc1ccc(CCNCC(O)C(=O)Oc2ccccc2)cc1OC (stereo not drawn)	–	Selectivity [10]: 1

Further lines, the compound ahead of its results:

Structure (SMILES)	half-life [1] [min]	half-life [4] [min]	pA2 (Adrenergic receptor beta [5])	pA2 (Adrenergic receptor beta [6])	Selectivity [7]	further results
CC(=O)NCC(C)(C)NCC(O)COC(=O)c1ccccc1F (stereo not drawn)	7.5	–	–	–	–	Recovery time (Canis familiaris [2]): 35 min; Inhibition (Canis familiaris [3]): 61%
COc1ccc(C(=O)OCC(O)CNC(C)C)cc1 (stereo not drawn)	150	37	6	6.3	-2	half-life [13]: 55 min; Recovery time (Canis familiaris [14]): > 60 min
CC(C)NCC(O)COC(=O)c1ccc2c(c1)OCO2 (stereo not drawn)	–	29	6.9	–	–	Recovery time (Canis familiaris [15]): 50 min
CC(C)(CNC(=O)Cc1ccccc1)NCC(O)COC(=O)c1ccccc1F (stereo not drawn)	6	25	7.4	8.1	-5	Inhibition (Canis familiaris [17]): 68%; Recovery time (Canis familiaris [18]): 19 min
CC(C)(CNC(=O)N1CCOCC1)NCC(O)COC(=O)c1ccccc1F (stereo not drawn)	–	–	8.5	–	2	pA2 (Adrenergic receptor beta [19]): 8.2; Inhibition (Canis familiaris [20]): 81%; Recovery time (Canis familiaris [21]): > 60 min
CC(C)(C)NCC(O)COC(=O)CCc1ccccc1 (stereo not drawn)	< 2.5	–	< 6	–	–	half-life [13]: 71 min
COc1ccc(CCNCC(O)COC(=O)c2ccc(F)cc2)cc1OC (stereo not drawn)	–	–	7	6.7	2	Recovery time (Canis familiaris [26]): > 60 min
CC(C)NCC(O)COC(=O)c1cccc(F)c1 (stereo not drawn)	52	11	–	–	–	half-life [13]: 8 min
CCC(C)(C)NCC(O)COC(=O)c1ccccc1F (stereo not drawn)	6	12	6.7	7.7	-5	–
